From ChEMBL document CHEMBL3102846 (Eur J Med Chem, 2014) come the findings set out here.

Each structure is given as a SMILES string. Calls of active or inactive are those of the source. The calls are words filed in the database; no cut-off is given here.

The nature of series [1]: Inhibition of Wnt3A/beta-catenin signaling in HEK293 cells after 24 hrs by firefly/renilla dual luciferase reporter gene assay relative to curcumin. Type of series: cell-based. The note with it: Homo sapiens. The procedure, abridged: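 EC50s came from the HEK293T TOPglow/Renilla dual-luciferase assay with Wnt-3A conditioned medium and 24 h compound exposure (0.01–20 µM), using sigmoidal fits; three independent experiments.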
For orientation: In a reporter assay the amount or activity of a reporter protein is the signal.

The nature of series [2]: Inhibition of Wnt3A/beta-catenin signaling in HEK293 cells at 20 uM after 24 hrs by firefly/renilla dual luciferase reporter gene assay relative to vehicle-treated control. Type of series: cell-based. Further details: scale not given: the % may be the effect or the level left. Conditions: Homo sapiens. The procedure, abridged: (§1)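 HEK293T cells were co-transfected with TOPglow (or FOPglow) plus pCMV Renilla. At 20 h they were reseeded at 18×10^3/well and treated for 24 h with Wnt-3A conditioned medium (from L-Wnt-3A cells) plus analogs (0.01–20 µM; DMSO ≤0.1%). Firefly/Renilla dual-luciferase ratios were expressed as % of DMSO under Wnt-3A. EC50 was taken from sigmoidal concentration–response fits; three independent experiments.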

Series [3] can be described thus: Inhibition of Wnt3A/beta-catenin signaling-mediated Tcf4 transcriptional activity in human U2OS cells at 1 uM after 24 hrs by FOPglow reporter gene assay. The series is classed as cell-based. The procedure, abridged: (§2)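 U2OS cells (1.0×10^5/well, 90–95% confluent) were co-transfected with TOPglow or FOPglow (0.3 µg) plus pCMV Renilla. At 20 h they were treated for 24 h with Wnt-3A conditioned medium and analogs. Firefly luciferase was normalized to Renilla and expressed as % of DMSO-treated samples; mean ± S.E.M of three independent experiments.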

Series [4] is described as follows: Inhibition of Wnt3A/beta-catenin signaling-mediated Tcf4 transcriptional activity in human HEK293T cells at dual luciferase reporter gene assay EC50 after 24 hrs by FOPglow reporter gene assay. Set-up: scale not given: the % may be the effect or the level left.
A short description of series [5]: Inhibition of Wnt3A/beta-catenin signaling in HEK293 cells after 24 hrs by firefly/renilla dual luciferase reporter gene assay. The series is classed as cell-based. Conditions: Homo sapiens, HEK293, 24 h. In outline:
as §1

Series [6] is described as follows: Inhibition of Wnt3A/beta-catenin signaling in HEK293 cells at 5 uM after 24 hrs by firefly/renilla dual luciferase reporter gene assay relative to vehicle-treated control. Type of series: cell-based. Further details: scale not given: the % may be the effect or the level left. Conditions: Homo sapiens. The procedure, abridged:
as §1

The nature of series [7]: Inhibition of Wnt3A/beta-catenin signaling in human U2OS cells assessed as effect on cytoplasmic beta-catenin level at 5 uM after 24 hrs by Western blot analysis. Type of series: cell-based. In outline: (§3)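 U2OS cells were pretreated with analogs for 24 h, and cytoplasmic and nuclear fractions were prepared for β-catenin immunoblotting. α-Tubulin (cytoplasmic) and lamin A/C (nuclear) were loading references. Bands were quantified by densitometry and expressed as % of DMSO-treated cells, with at least triplicate experiments.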

The nature of series [8]: Inhibition of Wnt3A/beta-catenin signaling in human U2OS cells assessed as reduction in nuclear beta-catenin accumulation at 5 uM after 24 hrs by Western blot analysis. Type of series: cell-based. In outline: as §3
In general terms: A western blot detects proteins with antibodies after separation by electrophoresis.

The nature of series [9]: Inhibition of Wnt3A/beta-catenin signaling in HEK293 cells at 10 uM after 24 hrs by firefly/renilla dual luciferase reporter gene assay relative to vehicle-treated control. The series is classed as cell-based. Set-up: scale not given: the % may be the effect or the level left. Conditions: Homo sapiens. In outline: as §1
Series [10] in a line: Inhibition of Wnt3A/beta-catenin signaling in HEK293 cells at 1 uM after 24 hrs by firefly/renilla dual luciferase reporter gene assay relative to vehicle-treated control. The series is classed as cell-based. Set-up: scale not given: the % may be the effect or the level left. Conditions: Homo sapiens. In outline: as §1
Series [11] in a line: Inhibition of Wnt3A/beta-catenin signaling-mediated Tcf4 transcriptional activity in human U2OS cells at 10 uM after 24 hrs by FOPglow reporter gene assay. The series is classed as cell-based. The procedure, abridged:
as §2

A short description of series [12]: Inhibition of Wnt3A/beta-catenin signaling-mediated Tcf4 transcriptional activity in human U2OS cells at 20 uM after 24 hrs by FOPglow reporter gene assay. The series is classed as cell-based. The procedure, abridged:
as §2

The subject of series [13] is U2OS. In words: Antiinvasive activity in human U2OS cells at 5 uM after 24 hrs by matrigel assay. The series is classed as functional. In outline:
(§4)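 U2OS osteosarcoma cells were pretreated with analogs for 24 h, and viability was confirmed by trypan blue. Cells were then seeded at 1.5×10^5 in serum-free medium onto inserts precoated with 30 µg Matrigel (8 µm pore), with McCoy's 5A plus 15% FBS below as chemoattractant. After 48 h of invasion, cells were fixed in 70% ethanol, stained with 0.2% crystal violet, and counted in ten random fields at 200×. Values are % of DMSO control; n=3.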

The subject of another series is HEK293T (human). In words: Cytotoxicity against human HEK293T cells at dual luciferase reporter gene assay EC50 after 24 hrs by MTS assay.
In series [14] the test system is U2OS. The series is described as follows: Downregulation of MMP9 protein expression in human U2OS cells at 1 to 5 uM after 24 hrs by Western blot analysis. Type of series: functional, cell-based. In outline:
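U2OS cells were exposed to analogs or DMSO vehicle for 24 h, then total protein was collected and MMP-9 immunoblotted. Blots were repeated at least in triplicate.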

Series [15] has as its system U2OS. In words: Antiinvasive activity in human U2OS cells at 1 uM after 24 hrs by matrigel assay. Type of series: functional. In outline:
as §4

Series [16] can be described thus: Inhibition of Wnt3A/beta-catenin signaling-mediated Tcf4 transcriptional activity in human U2OS cells at 5 uM after 24 hrs by FOPglow reporter gene assay. The series is classed as cell-based. In outline:
as §2

Usually inhibition stands for the share of the control response that was lost under treatment. As a reminder, the EC50 is the concentration that produces a half-maximal response. `O=C1/C(=C/c2ccc(O)cc2)CCC/C1=C\c1ccc(O)cc1` registered a fold change (FC) in [1] of 25.8. Also, the activity in series [2] came to 16.7%; in series [4], 85.1%; in series [6], 26.9%; in series [9] it was 26.3%; in [10] it was 51.9%. For the same molecule, the inhibition in series [3] turned out to be 25.7%. This molecule showed a concentration for a half-maximal effect (EC50) in series [5] of 0.8 µM. Besides, the inhibition result in series [7] and in series [8] was “inactive” each time.
With `COc1cc(/C=C/C(=O)CC(=O)/C=C/c2ccc(O)c(OC)c2)ccc1O` [CURCUMIN], the results for the inhibition in series [11] and in series [12] were 27.1% and 59.4%, respectively. Moreover, the activity in series [2] turned out to be 62.8%; in series [4], 89.3%; in series [6], 98.2%; in series [9] it was 82.5%; in series [10], 99.4%. In [5], this molecule showed a concentration giving a half-maximal response (EC50) of 20.7 µM. This molecule returned an Activity in the series with U2OS [13] of 29%.
For the molecule `O=C1/C(=C/c2ccc(O)cc2)CC/C1=C\c1ccc(O)cc1`, the Activity in the series on HEK293T (human) is reported as 81.4%; in the series on U2OS [13], 72.8%; with U2OS [15], 34.8%. This molecule gave a fold change (FC) in [1] of 50.5. The activity result with U2OS [14] is “Active”. Moreover, the activity in [2] was 8%; in series [4] it was 101%; in [6] it was 28.3%; in series [9], 19.6%; in series [10], 34.3%. Further, in series [3], the inhibition was 25.7%. This molecule also gave an EC50 in series [5] of 0.4 µM. Further, the inhibition entry in [7] is “inactive”. The inhibition result in series [8] is “Active”.
Take `COc1ccc(/C=C2\CCC/C(=C\c3ccc(OC)c(O)c3)C2=O)cc1O`: the Activity amounted to 91.6% with HEK293T (human), 81.6% in the series with U2OS [13] and 34.8% with U2OS [15]. The same molecule showed a fold change (FC) in [1] of 59.7. Moreover, the activity entry in the series with U2OS [14] is “Active”. Further, the activity is 21.4% in [2]; 93.8% in series [4]; 27.7% in series [6]; 24.7% in series [9]; 37.3% in series [10]. The same molecule came in with an inhibition in series [3] of 25.7%. Further, the 50% effective concentration (EC50) in series [5] was 0.3 µM. For the same molecule, the inhibition result in [7] was “inactive”. For the same molecule, the inhibition entry in [8] was “Active”.
`O=C(/C=C/c1ccc(O)cc1)/C=C/c1ccc(O)cc1` showed a fold change (FC) in [1] of 6.5. Besides, in the series with U2OS [14], the activity result was “Active”. Also, the activity worked out at 37.8% in series [2]; 100% in series [4]; 51.3% in series [6]; 52% in series [9]; 62.3% in series [10]. Also, the inhibition in series [3] came to 25.7%. The half-maximal effective concentration (EC50) in series [5] turned out to be 3.2 µM. Also, the inhibition entry in series [7] is “inactive”. In addition, the inhibition result in series [8] is “Active”. The Activity stood at 76.2% with U2OS [13] and 34.8% in the series with U2OS [15].
As for `COc1ccc(/C=C2\CC/C(=C\c3ccc(OC)c(O)c3)C2=O)cc1O`, in the series on HEK293T (human), the Activity was found to be 86.9%. In series [1], this molecule gave a fold change (FC) of 40.4. Moreover, the activity amounted to 39.2% in [2]; 110% in [4]; 45% in [6]; 39.5% in series [9]; 52.6% in series [10]. This molecule came in with an inhibition in series [3] of 25.7%. For the same molecule, in series [5], the concentration giving a half-maximal response (EC50) is 0.5 µM. Also, the inhibition entry in series [7] and in series [8] was “inactive” each time.
`COc1ccc(/C=C/C(=O)/C=C/c2ccc(OC)c(O)c2)cc1O` displayed an Activity with HEK293T (human) of 86.6%. This molecule also came in with a fold change (FC) in series [1] of 11.2. Moreover, the activity came out at 105% in [4], 38.8% in series [6], 34.4% in series [9] and 82.5% in series [10]. Besides, the half-maximal effective concentration (EC50) in series [5] came out at 1.8 µM. Moreover, the inhibition result in series [7] and in series [8] was “inactive” each time. For the same molecule, the inhibition in [16] came out at 49.4%.
